According to ChEMBL document CHEMBL1124455, “Benzodiazepine receptor binding activity of 6,9-disubstituted purines” (J Med Chem, 1989):

Columns and labels:
[1] = molecular target: T1, GABA-A receptor; anion channel (Rattus norvegicus) (UniProt O09028+P15431+P18506+P18508+P19969+P20236+P23574+P23576+P28471+P28473+P30191+P62813+P63079+P63138+Q91ZM7+Q9ES14); assay: Percent inhibition of [3H]diazepam binding to rat brain GABA-A benzodiazepine receptor at 100 uM
Summary of the method: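 Membranes from male Sprague-Dawley rat brain (110–220 g; cerebellum and pons medulla removed), homogenized in 0.32 M sucrose. The 30000g pellet was stored frozen and resuspended in Tris-HCl pH 7.5. […] Filtered on GF/C and washed with ice-cold buffer, then scintillation counted. Percent inhibition of specific binding at 100 μM; IC50 usually determined when >75%.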

[2] = molecular target: T1, GABA-A receptor; anion channel (Rattus norvegicus); assay: The percent inhibition of [3H]diazepam binding to the benzodiazepine receptor of rat brain elicited by 100 uM of compound
[3] = molecular target: GABA-A receptor; anion channel; assay: Concentration that inhibits binding of 1.5 nM [3H]diazepam to rat brain benzodiazepine receptor
Summary of the method: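 Membranes from male Sprague-Dawley rat brain (110–220 g; cerebellum and pons medulla removed), homogenized in 0.32 M sucrose. The 30000g pellet was stored frozen and resuspended in Tris-HCl pH 7.5. Filtered on GF/C and washed with ice-cold buffer, then scintillation counted.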

Rattus norvegicus [4] = assay: Effect on conflict responding in Long-Evans rats when 25 mg/kg was administered by oral gavage in a modified Geller-Seifter conflict schedule.; format: functional
Summary of the method: (§1)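 Rats run on a modified Geller-Seifter conflict schedule. Shock was 0.00 mA for the first response of each conflict period, rising by 0.05 mA per successive response. 25 mg/kg given by oral gavage as a 0.5% methylcellulose suspension, 60 min before the operant session. Result is percent change in conflict responses versus the preceding day, mean and SEM, at least four rats.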

Rattus norvegicus [5] = assay: Effect on conflict responding in Long-Evans rats when 5 mg/kg was administered by oral gavage in a modified Geller-Seifter conflict schedule.; format: functional
Summary of the method: (§2)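 Rats on a modified Geller-Seifter operant conflict schedule were dosed by oral gavage as a 0.5% methylcellulose suspension 60 min before the session. Shock was 0.00 mA for the first response in each conflict period, rising 0.05 mA with each further response. The value is the percent change in conflict responses from the preceding day, as mean and SEM of at least four rats.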

Rattus norvegicus [6] = assay: Effect on conflict responding in Long-Evans rats when 10 mg/kg was administered by oral gavage in a modified Geller-Seifter conflict schedule.; format: functional; summary of the method: as §2
Rattus norvegicus [7] = assay: Effect on conflict responding in Long-Evans rats when 25 mg/kg was administered by oral gavage in a modified Geller-Seifter conflict schedule and the value ranges from -10 to + 13; format: functional; summary of the method: as §1
[8] = in the assay text read “10 uM” for “100 uM”

SMILES | inhibition [2] | IC50 [3] | also measured
c1ccc(Cn2cnc3cncnc32)cc1 | – | – | inhibition [1]: 34%
CN(C)c1ncnc2c1ncn2Cc1ccccc1[N+](=O)[O-] | – | – | inhibition [2, 8]: 48%
Cc1ccccc1Cn1cnc2c(N(C)C)ncnc21 | 70% | – | –
CN(C)c1ncnc2c1ncn2C(c1ccccc1)c1ccccc1 | – | 17 µM | –
CN(C)c1ncnc2c1ncn2CCCc1ccccc1 | 0% | – | –
CN(C)c1ncnc2c1ncn2Cc1ccccc1N | – | – | inhibition [2, 8]: 19%
Oc1ncnc2c1ncn2Cc1ccccc1 | – | 19 µM | –
CSc1ncnc2c1ncn2Cc1ccccc1 | – | 3.3 µM | Change in conflict (Rattus norvegicus [4]): 13%
CN(C)c1ncnc2c1ncn2Cc1cccc(Br)c1 | 63% | – | –
CN(C)c1ncnc2c1ncn2Cc1ccc(F)cc1 | 23% | – | –
CN(C)c1ncnc2c1ncn2C | 0% | – | –
CC(=O)Oc1cccc(Cn2cnc3c(N(C)C)ncnc32)c1 | – | 0.44 µM | Change in conflict (Rattus norvegicus [4]): 2%
CN(C)c1ncnc2c1ncn2Cc1ccc(O)cc1 | – | – | inhibition [2, 8]: 15%
CN(C)c1ncnc2c1ncn2Cc1ccccc1F | – | 5.4 µM | Change in conflict (Rattus norvegicus [4]): 17%
CCN(CC)c1ncnc2c1ncn2Cc1ccccc1 | 83% | – | –
CCNc1ncnc2c1ncn2Cc1ccccc1 | – | 19 µM | –
COc1ccc(Cn2cnc3c(N(C)C)ncnc32)cc1 | 0% | – | –
CN(C)c1ncnc2c1ncn2Cc1cccc(I)c1 | 64% | – | –
CN(C)c1ncnc2c1ncn2Cc1cccc(CO)c1 | – | 5 µM | Change in conflict (Rattus norvegicus [4]): 4%
c1ccc(Cn2cnc3c(NC4CC4)ncnc32)cc1 | – | – | inhibition [1]: 68%

SMILES | inhibition [2] | IC50 [3] | also measured
CN(C)c1ncnc2c1ncn2Cc1cccc(OC(=O)C(C)(C)C)c1 | – | 1.6 µM | Change in conflict (Rattus norvegicus [4]): 6%
CN(C)c1ncnc2c1ncn2Cc1ccc(C#N)cc1 | 26% | – | –
C[C@@H](c1ccccc1)n1cnc2c(N(C)C)ncnc21 | – | 2.1 µM | Change in conflict (Rattus norvegicus [4]): 5%
CN(C)c1ncnc2c1ncn2Cc1cccc(O)c1 | – | 1.2 µM | Change in conflict (Rattus norvegicus [4]): 2%
COc1cccc(Cn2cnc3c(N(C)C)ncnc32)c1 | 70% | – | –
CNc1ncnc2c1ncn2Cc1ccccc1 | – | 24 µM | Change in conflict (Rattus norvegicus [4]): -3%
Clc1ncnc2c1ncn2Cc1ccccc1 | 40% | – | –
CN(C)c1ncnc2c1ncn2Cc1cccc(F)c1 | – | 7.3 µM | –
CN(C)c1ncnc2c1ncn2Cc1ccccc1Cl | – | 13 µM | –
Cc1ccc(Cn2cnc3c(N(C)C)ncnc32)cc1 | 22% | – | –
CN(C)c1ncnc2c1ncn2Cc1cccc([N+](=O)[O-])c1 | 48% | – | –
CN(C)c1ncnc2c1ncn2Cc1ccc(N)cc1 | 67% | – | –
Cc1cccc(Cn2cnc3c(N(C)C)ncnc32)c1 | 62% | – | –
CNC1=Nc2ccc(Cl)cc2C(c2ccccc2)=[N+]([O-])C1 [CHLORDIAZEPOXIDE] | – | 0.2 µM | Change in conflict (Rattus norvegicus [5]): 24%; Change in conflict (Rattus norvegicus [6]): 46%; Change in conflict (Rattus norvegicus [4]): 67%
c1ccc(Cn2cnc3c(N4CCCC4)ncnc32)cc1 | – | 16 µM | Change in conflict (Rattus norvegicus [4]): 10%
c1ccc(Cn2cnc3c(N4CCC4)ncnc32)cc1 | – | 15 µM | Change in conflict (Rattus norvegicus [4]): -7%
CN(C)c1ncnc2c1ncn2Cc1cccc(C#N)c1 | 70% | – | –
OCCNc1ncnc2c1ncn2Cc1ccccc1 | – | – | inhibition [1]: 73%
CN(C)c1ncnc2c1ncn2Cc1cccc(C(F)(F)F)c1 | 49% | – | –
Cn1cnc2c(ncn2Cc2ccccc2)c1=O | – | 15.5 µM | Change in conflict (Rattus norvegicus [4]): -16%

SMILES | inhibition [2] | IC50 [3] | also measured
CCN(C)c1ncnc2c1ncn2Cc1ccccc1 | – | 19 µM | –
C[C@H](c1ccccc1)n1cnc2c(N(C)C)ncnc21 | 56% | – | –
CN(C)c1ncnc2c1ncn2C1CCCc2ccccc21 (stereo unspecified) | – | 22 µM | –
CN(C)c1ncnc2c1ncn2Cc1ccc(Cl)cc1 | 24% | – | –
CN(C)c1ncnc2c1ncn2Cc1ccc(OCc2ccccc2)cc1 | 11% | – | –
Nc1ncnc2c1ncn2Cc1ccccc1 [9-BENZYL-9H-ADENINE] | – | 37 µM | –
CN(C)c1ncnc2c1ncn2Cc1cccc(Cl)c1 | 59% | – | –
CN(C)c1ncnc2c1ncn2CCc1ccccc1 | 0% | – | –
COc1ncnc2c1ncn2Cc1ccccc1 [9-BENZYL-6-METHOXY-9H-PURINE] | – | 14 µM | Change in conflict (Rattus norvegicus [4]): 26%
CN(c1ncnc2c1ncn2Cc1ccccc1)C1CCCC1 | – | 14 µM | Change in conflict (Rattus norvegicus [7]): -10%
CN(C)c1ncnc2c1ncn2-c1ccccc1 | – | – | inhibition [1]: 0%
CN(C)c1ncnc2c1ncn2C1Cc2ccccc2C1 | – | – | inhibition [1]: 48%
CN(C)c1ncnc2c1ncn2Cc1cccc(N)c1 | – | 0.9 µM | Change in conflict (Rattus norvegicus [4]): 4%
CC(=O)Nc1ccc(Cn2cnc3c(N(C)C)ncnc32)cc1 | 22% | – | –
COc1ccccc1Cn1cnc2c(N(C)C)ncnc21 | – | 20 µM | –
CN(C)c1ncnc2nc[nH]c12 | 57% | – | –
CN(C)c1ncnc2c1ncn2Cc1ccccc1 | – | 13 µM | Change in conflict (Rattus norvegicus [4]): -17%
CN(C)c1ncnc2c1ncn2Cc1ccc([N+](=O)[O-])cc1 | 23% | – | –
